The target in assay [1] is T1, integrin α5β1 (Homo sapiens, UniProt P05556+P08648). The following applies: read-out: α5β1 IC50; cited from earlier work.
Assay [2] addresses T1, integrin α5β1. In words: Integrin α5β1 binding assay.
The next assay addresses human integrin αvβ3 (Homo sapiens, UniProt P05106+P06756). It counts as binding. The following applies: SD. Summed up:
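Immobilized isolated human αvβ3 integrin incubated with biotinylated vitronectin (1 μg mL−1) plus test compound over 10−5–10−12 M. Bound biotinylated vitronectin measured. IC50 taken as the concentration giving 50 % inhibition of vitronectin binding, calculated from the concentration-response data. Values are mean ± standard deviation of duplicate measurements.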

Where two headings read alike, the source gives them in different places.

By IC50 is commonly meant the concentration needed to halve the response being measured. As to `N=C(N)NCCC[C@@H]1NC(=O)C[C@H]2NC(=O)[C@H](CNC(=O)[C@H](CC(=O)O)NC(=O)CNC1=O)N(Cc1ccccc1)C2=O` [compound 1, cyclo[DKP‐RGD]], the half-inhibitory concentration (IC50) at integrin α5β1 [1] is 532 nM.
`N=C(N)NCCC[C@@H]1NC(=O)CNC(=O)C[C@@H](C(=O)O)NC(=O)C[C@H]2NC(=O)[C@H](CNC1=O)N(Cc1ccccc1)C2=O` [compound 3, cyclo[DKP‐isoDGR]] had an IC50 at integrin α5β1 [2] of 1070 nM.
Consider `COc1ccc(C[C@H]2NC(=O)/C=C/C[C@@H]([C@H](C)[C@@H](OC(=O)CNC(=O)OCc3ccc(NC(=O)[C@H](C)NC(=O)[C@@H](NC(=O)CCc4cn(CCOCCOCCOCCOCC(=O)NCc5ccc(CN6C(=O)[C@H]7CC(=O)N[C@@H](CCCNC(=N)N)C(=O)NCC(=O)N[C@@H](CC(=O)O)C(=O)NC[C@H]6C(=O)N7)cc5)nn4)C(C)C)cc3)[C@@H](Cl)c3ccccc3)OC(=O)[C@H](CC(C)C)OC(=O)C(C)(C)CNC2=O)cc1Cl` [compound 10, cyclo[DKP‐RGD]‐PEG4‐Val−Ala‐PABC‐Cry‐55gly], for which the IC50 at human integrin αvβ3 came out at 7.2 ± 1.5 nM.
In turn, `COc1ccc(C[C@H]2NC(=O)/C=C/C[C@@H]([C@H](C)[C@@H](OC(=O)CNC(=O)OCc3ccc(NC(=O)[C@H](C)NC(=O)[C@@H](NC(=O)CCc4cn(CCOCCOCCOCCOCC(=O)NCc5ccc(CN6C(=O)[C@H]7CC(=O)N[C@H](C(=O)O)CC(=O)NCC(=O)N[C@@H](CCCNC(=N)N)C(=O)NC[C@H]6C(=O)N7)cc5)nn4)C(C)C)cc3)[C@@H](Cl)c3ccccc3)OC(=O)[C@H](CC(C)C)OC(=O)C(C)(C)CNC2=O)cc1Cl` [compound 11, cyclo[DKP‐isoDGR]‐PEG4‐Val−Ala‐PABC‐Cry‐55gly] showed a half-inhibitory concentration (IC50) on human integrin αvβ3 of 5.5 ± 2.8 nM.
The compound `COc1ccc(C[C@H]2NC(=O)/C=C/C[C@@H]([C@H](C)[C@@H](OC(=O)CNC(=O)CCc3cn(CCOCCOCCOCCOCC(=O)NCc4ccc(CN5C(=O)[C@H]6CC(=O)N[C@@H](CCCNC(=N)N)C(=O)NCC(=O)N[C@@H](CC(=O)O)C(=O)NC[C@H]5C(=O)N6)cc4)nn3)[C@@H](Cl)c3ccccc3)OC(=O)[C@H](CC(C)C)OC(=O)C(C)(C)CNC2=O)cc1Cl` [compound 13, cyclo[DKP‐RGD]‐PEG4‐uncl‐Cry‐55gly] yielded an IC50 against human integrin αvβ3 of 24.1 ± 1 nM.
On human integrin αvβ3, `COc1ccc(C[C@H]2NC(=O)/C=C/C[C@@H]([C@H](C)[C@@H](OC(=O)CNC(=O)CCc3cn(CCOCCOCCOCCOCC(=O)NCc4ccc(CN5C(=O)[C@H]6CC(=O)N[C@H](C(=O)O)CC(=O)NCC(=O)N[C@@H](CCCNC(=N)N)C(=O)NC[C@H]5C(=O)N6)cc4)nn3)[C@@H](Cl)c3ccccc3)OC(=O)[C@H](CC(C)C)OC(=O)C(C)(C)CNC2=O)cc1Cl` [compound 14, cyclo[DKP‐isoDGR]‐PEG4‐uncl‐Cry‐55gly] registered a half-inhibitory concentration (IC50) of 10.2 ± 0.4 nM.

These data come from paper PMC6587324 (ChemistryOpen, 2019).
